Organism: Bos taurus
Experiment: Thermal denaturation (deltaTm) of compound against calf thymus DNA was measured
Assay type: ADME
Conditions: cattle, in vitro
Summary of the method: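 Calf thymus DNA (MW 100 000–500 000) in 0.01 M phosphate, 5 × 10^-3 M EDTA, pH 7.0; drug 7 × 10^-4 M, DNA nucleotide 7 × 10^-3 M; 259 nm absorbance read at 0.25–1.0 °C steps; Tm taken at 50% hyperchromicity; ΔTm = complex Tm minus DNA Tm.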

Compound | Delta Tm
Cc1c2oc3c(C)ccc(C(=O)N[C@@H]4C(=O)N[C@H](C(C)C)C(=O)N5CCC[C@H]5C(=O)N(C)CC(=O)N(C)[C@@H](C(C)C)C(=O)O[C@@H]4C)c3nc-2c(C(=O)N[C@@H]2C(=O)N[C@H](C(C)C)C(=O)N3CCC[C@H]3C(=O)N(C)CC(=O)N(C)[C@@H](C(C)C)C(=O)O[C@@H]2C)c(NCCCCCCCCN)c1=O | 0.3
CCCCNc1c(C(=O)N[C@@H]2C(=O)N[C@H](C(C)C)C(=O)N3CCC[C@H]3C(=O)N(C)CC(=O)N(C)[C@@H](C(C)C)C(=O)O[C@@H]2C)c2nc3c(C(=O)N[C@@H]4C(=O)N[C@H](C(C)C)C(=O)N5CCC[C@H]5C(=O)N(C)CC(=O)N(C)[C@@H](C(C)C)C(=O)O[C@@H]4C)ccc(C)c3oc-2c(C)c1=O | 0.2
Cc1c2oc3c(C)c(O)c(N)c(C(=O)N[C@@H]4C(=O)N[C@H](C(C)C)C(=O)N5CCC[C@H]5C(=O)N(C)CC(=O)N(C)[C@@H](C(C)C)C(=O)O[C@@H]4C)c3nc-2c(C(=O)N[C@@H]2C(=O)N[C@H](C(C)C)C(=O)N3CCC[C@H]3C(=O)N(C)CC(=O)N(C)[C@@H](C(C)C)C(=O)O[C@@H]2C)c/c1=N/Cc1ccc[nH]1 | 15.8
CCCCCCCCCCCNc1c(C(=O)N[C@@H]2C(=O)N[C@H](C(C)C)C(=O)N3CCC[C@H]3C(=O)N(C)CC(=O)N(C)[C@@H](C(C)C)C(=O)O[C@@H]2C)c2nc3c(C(=O)N[C@@H]4C(=O)N[C@H](C(C)C)C(=O)N5CCC[C@H]5C(=O)N(C)CC(=O)N(C)[C@@H](C(C)C)C(=O)O[C@@H]4C)ccc(C)c3oc-2c(C)c1=O | 0
Cc1c2oc3c(C)c(O)c(N)c(C(=O)N[C@@H]4C(=O)N[C@H](C(C)C)C(=O)N5CCC[C@H]5C(=O)N(C)CC(=O)N(C)[C@@H](C(C)C)C(=O)O[C@@H]4C)c3nc-2c(C(=O)N[C@@H]2C(=O)N[C@H](C(C)C)C(=O)N3CCC[C@H]3C(=O)N(C)CC(=O)N(C)[C@@H](C(C)C)C(=O)O[C@@H]2C)c/c1=N/Cc1cccc(Oc2ccccc2)c1 | 5.3
Cc1c2oc3c(C)c(O)c(N)c(C(=O)N[C@@H]4C(=O)N[C@H](C(C)C)C(=O)N5CCC[C@H]5C(=O)N(C)CC(=O)N(C)[C@@H](C(C)C)C(=O)O[C@@H]4C)c3nc-2c(C(=O)N[C@@H]2C(=O)N[C@H](C(C)C)C(=O)N3CCC[C@H]3C(=O)N(C)CC(=O)N(C)[C@@H](C(C)C)C(=O)O[C@@H]2C)cc1=O | 6.7
Cc1c2oc3c(C)c(O)c(N)c(C(=O)N[C@@H]4C(=O)N[C@H](C(C)C)C(=O)N5CCC[C@H]5C(=O)N(C)CC(=O)N(C)[C@@H](C(C)C)C(=O)O[C@@H]4C)c3nc-2c(C(=O)N[C@@H]2C(=O)N[C@H](C(C)C)C(=O)N3CCC[C@H]3C(=O)N(C)CC(=O)N(C)[C@@H](C(C)C)C(=O)O[C@@H]2C)cc1=N | 8.2
Cc1c2oc3c(C)c(O)c(N)c(C(=O)N[C@@H]4C(=O)N[C@H](C(C)C)C(=O)N5CCC[C@H]5C(=O)N(C)CC(=O)N(C)[C@@H](C(C)C)C(=O)O[C@@H]4C)c3nc-2c(C(=O)N[C@@H]2C(=O)N[C@H](C(C)C)C(=O)N3CCC[C@H]3C(=O)N(C)CC(=O)N(C)[C@@H](C(C)C)C(=O)O[C@@H]2C)c/c1=N/Cc1ccccc1 | 6.6
CCCCCCNc1c(C(=O)N[C@@H]2C(=O)N[C@H](C(C)C)C(=O)N3CCC[C@H]3C(=O)N(C)CC(=O)N(C)[C@@H](C(C)C)C(=O)O[C@@H]2C)c2nc3c(C(=O)N[C@@H]4C(=O)N[C@H](C(C)C)C(=O)N5CCC[C@H]5C(=O)N(C)CC(=O)N(C)[C@@H](C(C)C)C(=O)O[C@@H]4C)ccc(C)c3oc-2c(C)c1=O | 0
CCCCOc1cc(C(=O)N[C@@H]2C(=O)N[C@H](C(C)C)C(=O)N3CCC[C@H]3C(=O)N(C)CC(=O)N(C)[C@@H](C(C)C)C(=O)O[C@@H]2C)c2nc3c(C(=O)N[C@@H]4C(=O)N[C@H](C(C)C)C(=O)N5CCC[C@H]5C(=O)N(C)CC(=O)N(C)[C@@H](C(C)C)C(=O)O[C@@H]4C)c(N)c(=O)c(C)c-3oc2c1C | 2.7
CCOc1cc(C(=O)N[C@@H]2C(=O)N[C@H](C(C)C)C(=O)N3CCC[C@H]3C(=O)N(C)CC(=O)N(C)[C@@H](C(C)C)C(=O)O[C@@H]2C)c2nc3c(C(=O)N[C@@H]4C(=O)N[C@H](C(C)C)C(=O)N5CCC[C@H]5C(=O)N(C)CC(=O)N(C)[C@@H](C(C)C)C(=O)O[C@@H]4C)c(N)c(=O)c(C)c-3oc2c1C | 5.9
CCCCCNc1c(C(=O)N[C@@H]2C(=O)N[C@H](C(C)C)C(=O)N3CCC[C@H]3C(=O)N(C)CC(=O)N(C)[C@@H](C(C)C)C(=O)O[C@@H]2C)c2nc3c(C(=O)N[C@@H]4C(=O)N[C@H](C(C)C)C(=O)N5CCC[C@H]5C(=O)N(C)CC(=O)N(C)[C@@H](C(C)C)C(=O)O[C@@H]4C)ccc(C)c3oc-2c(C)c1=O | 0
Cc1c2oc3c(C)c(OCc4ccc(Cl)cc4)cc(C(=O)N[C@@H]4C(=O)N[C@H](C(C)C)C(=O)N5CCC[C@H]5C(=O)N(C)CC(=O)N(C)[C@@H](C(C)C)C(=O)O[C@@H]4C)c3nc-2c(C(=O)N[C@@H]2C(=O)N[C@H](C(C)C)C(=O)N3CCC[C@H]3C(=O)N(C)CC(=O)N(C)[C@@H](C(C)C)C(=O)O[C@@H]2C)c(N)c1=O | 0
Cc1c2oc3c(C)ccc(C(=O)N[C@@H]4C(=O)N[C@H](C(C)C)C(=O)N5CCC[C@H]5C(=O)N(C)CC(=O)N(C)[C@@H](C(C)C)C(=O)O[C@@H]4C)c3nc-2c(C(=O)N[C@@H]2C(=O)N[C@H](C(C)C)C(=O)N3CCC[C@H]3C(=O)N(C)CC(=O)N(C)[C@@H](C(C)C)C(=O)O[C@@H]2C)c(NCCCCCN)c1=O | 1.1
Cc1c2oc3c(C)c(OCc4ccc(Cl)c(Cl)c4)cc(C(=O)N[C@@H]4C(=O)N[C@H](C(C)C)C(=O)N5CCC[C@H]5C(=O)N(C)CC(=O)N(C)[C@@H](C(C)C)C(=O)O[C@@H]4C)c3nc-2c(C(=O)N[C@@H]2C(=O)N[C@H](C(C)C)C(=O)N3CCC[C@H]3C(=O)N(C)CC(=O)N(C)[C@@H](C(C)C)C(=O)O[C@@H]2C)c(N)c1=O | 0
Cc1c2oc3c(C)c(O)c(N)c(C(=O)N[C@@H]4C(=O)N[C@H](C(C)C)C(=O)N5CCC[C@H]5C(=O)N(C)CC(=O)N(C)[C@@H](C(C)C)C(=O)O[C@@H]4C)c3nc-2c(C(=O)N[C@@H]2C(=O)N[C@H](C(C)C)C(=O)N3CCC[C@H]3C(=O)N(C)CC(=O)N(C)[C@@H](C(C)C)C(=O)O[C@@H]2C)c/c1=N/Cc1ccco1 | 5.8
CCCCCCCCCNc1c(C(=O)N[C@@H]2C(=O)N[C@H](C(C)C)C(=O)N3CCC[C@H]3C(=O)N(C)CC(=O)N(C)[C@@H](C(C)C)C(=O)O[C@@H]2C)c2nc3c(C(=O)N[C@@H]4C(=O)N[C@H](C(C)C)C(=O)N5CCC[C@H]5C(=O)N(C)CC(=O)N(C)[C@@H](C(C)C)C(=O)O[C@@H]4C)ccc(C)c3oc-2c(C)c1=O | 0
CCCCCCCCC/N=c1/cc(C(=O)N[C@@H]2C(=O)N[C@H](C(C)C)C(=O)N3CCC[C@H]3C(=O)N(C)CC(=O)N(C)[C@@H](C(C)C)C(=O)O[C@@H]2C)c2nc3c(C(=O)N[C@@H]4C(=O)N[C@H](C(C)C)C(=O)N5CCC[C@H]5C(=O)N(C)CC(=O)N(C)[C@@H](C(C)C)C(=O)O[C@@H]4C)c(N)c(O)c(C)c3oc-2c1C | 1.1
Cc1c2oc3c(C)ccc(C(=O)N[C@@H]4C(=O)N[C@H](C(C)C)C(=O)N5CCC[C@H]5C(=O)N(C)CC(=O)N(C)[C@@H](C(C)C)C(=O)O[C@@H]4C)c3nc-2c(C(=O)N[C@@H]2C(=O)N[C@H](C(C)C)C(=O)N3CCC[C@H]3C(=O)N(C)CC(=O)N(C)[C@@H](C(C)C)C(=O)O[C@@H]2C)c(NCCCN)c1=O | 6.2
Cc1c2oc3c(C)ccc(C(=O)N[C@@H]4C(=O)N[C@H](C(C)C)C(=O)N5CCC[C@H]5C(=O)N(C)CC(=O)N(C)[C@@H](C(C)C)C(=O)O[C@@H]4C)c3nc-2c(C(=O)N[C@@H]2C(=O)N[C@H](C(C)C)C(=O)N3CCC[C@H]3C(=O)N(C)CC(=O)N(C)[C@@H](C(C)C)C(=O)O[C@@H]2C)c(NCCCCCCCCCCN)c1=O | 6.6
CCCOc1cc(C(=O)N[C@@H]2C(=O)N[C@H](C(C)C)C(=O)N3CCC[C@H]3C(=O)N(C)CC(=O)N(C)[C@@H](C(C)C)C(=O)O[C@@H]2C)c2nc3c(C(=O)N[C@@H]4C(=O)N[C@H](C(C)C)C(=O)N5CCC[C@H]5C(=O)N(C)CC(=O)N(C)[C@@H](C(C)C)C(=O)O[C@@H]4C)c(N)c(=O)c(C)c-3oc2c1C | 3.5
Cc1c2oc3c(C)ccc(C(=O)N[C@@H]4C(=O)N[C@H](C(C)C)C(=O)N5CCC[C@H]5C(=O)N(C)CC(=O)N(C)[C@@H](C(C)C)C(=O)O[C@@H]4C)c3nc-2c(C(=O)N[C@@H]2C(=O)N[C@H](C(C)C)C(=O)N3CCC[C@H]3C(=O)N(C)CC(=O)N(C)[C@@H](C(C)C)C(=O)O[C@@H]2C)c(NCCCCN)c1=O | 1.8
CCCNc1c(C(=O)N[C@@H]2C(=O)N[C@H](C(C)C)C(=O)N3CCC[C@H]3C(=O)N(C)CC(=O)N(C)[C@@H](C(C)C)C(=O)O[C@@H]2C)c2nc3c(C(=O)N[C@@H]4C(=O)N[C@H](C(C)C)C(=O)N5CCC[C@H]5C(=O)N(C)CC(=O)N(C)[C@@H](C(C)C)C(=O)O[C@@H]4C)ccc(C)c3oc-2c(C)c1=O | 1.5
COc1cc(C(=O)N[C@@H]2C(=O)N[C@H](C(C)C)C(=O)N3CCC[C@H]3C(=O)N(C)CC(=O)N(C)[C@@H](C(C)C)C(=O)O[C@@H]2C)c2nc3c(C(=O)N[C@@H]4C(=O)N[C@H](C(C)C)C(=O)N5CCC[C@H]5C(=O)N(C)CC(=O)N(C)[C@@H](C(C)C)C(=O)O[C@@H]4C)c(N)c(=O)c(C)c-3oc2c1C | 5.5
CCCCCCCOc1cc(C(=O)N[C@@H]2C(=O)N[C@H](C(C)C)C(=O)N3CCC[C@H]3C(=O)N(C)CC(=O)N(C)[C@@H](C(C)C)C(=O)O[C@@H]2C)c2nc3c(C(=O)N[C@@H]4C(=O)N[C@H](C(C)C)C(=O)N5CCC[C@H]5C(=O)N(C)CC(=O)N(C)[C@@H](C(C)C)C(=O)O[C@@H]4C)c(N)c(=O)c(C)c-3oc2c1C | 0
Cc1c2oc3c(C)c(OCc4ccc([N+](=O)[O-])cc4)cc(C(=O)N[C@@H]4C(=O)N[C@H](C(C)C)C(=O)N5CCC[C@H]5C(=O)N(C)CC(=O)N(C)[C@@H](C(C)C)C(=O)O[C@@H]4C)c3nc-2c(C(=O)N[C@@H]2C(=O)N[C@H](C(C)C)C(=O)N3CCC[C@H]3C(=O)N(C)CC(=O)N(C)[C@@H](C(C)C)C(=O)O[C@@H]2C)c(N)c1=O | 0

Source: ChEMBL document CHEMBL1121923, “N2- and C-7 substituted actinomycin D analogues: synthesis, DNA-binding affinity, and biochemical and biological properties. Structure-activity relationship” (J Med Chem, 1981)
